Published values pooled from the literature.
Protocols differ between the studies behind these lines.
Target: Interleukin-1 receptor-associated kinase 1 (IRAK1, Homo sapiens, UniProt P51617)

CN(c1ccnc(CNc2nc(Nc3ccc4c(c3)CC(=O)N4)ncc2C(F)(F)F)n1)S(C)(=O)=O  remaining binding (cell-free assay, competition with immobilised ligand; 1 µM): 13%
N[C@@H]1CCN(c2nccc(-c3cnn4ncccc34)n2)C1  remaining binding (binding; 1 µM): 100%
C[C@H](c1cccc(C#N)c1)n1cc(Cl)cc(C(N)=O)c1=N  remaining binding (cell-free assay, competition with immobilised ligand; 1 µM): 71%
COc1cnc(Nc2cccc(S(N)(=O)=O)c2)nc1N1CCN(c2ccccc2)C(=O)C1  remaining binding (binding, competition with immobilised ligand; 1 µM): 55%
c1cncc(-c2cccc(Nc3nccc(NC4CCCCC4)n3)c2)c1  remaining binding (binding, competition with immobilised ligand; 10 µM): 9.9%
CC1CCCN1c1nccc(-c2cnn3ncccc23)n1 (stereo not drawn)  remaining binding (binding; 1 µM): 85%
C[C@@]1(Cc2ccc(C#N)cc2)C(=O)N(c2cc(Cl)cc(Cl)c2)c2ncc(C(=O)NC3(c4nc(C5CCC5)no4)CC3)n21  remaining binding (cell-free assay, competition with immobilised ligand; 1 µM): 100%
CN(c1nccc(-c2cnn3ncccc23)n1)C1CC1  remaining binding (binding; 1 µM): 100%
O=C(c1ccc(Nc2ncc(Cl)c(-c3ccc(Cl)s3)n2)cc1)N1CCC(N2CCCC2)CC1  remaining binding (binding, competition with immobilised ligand; 1 µM): 0.05%
Cc1c(NC(=O)c2cc(C(N)=O)nc3cc(F)ccc23)c(C(F)(F)F)nn1Cc1ccc(C#N)cc1  remaining binding (cell-free assay, competition with immobilised ligand; 1 µM): 70%
CCN1CCN(Cc2ccc(C(=O)Nc3ccc(C)c(Oc4ccc5c(c4)CC(=O)N5)c3)cc2C(F)(F)F)CC1  remaining binding (binding, competition with immobilised ligand; 1 µM): 100%
CCC(=O)N[C@@H]1CC[C@H](C(=O)N(C)c2ccc(-c3nc4ccccc4o3)cc2)C1  remaining binding (cell-free assay, competition with immobilised ligand; 1 µM): 100%
C[C@@H](c1ccc(-n2cnc3c(N)ncnc32)cc1)N1CCc2nn(C)c(Cc3ccccc3)c2C1=O  remaining binding (binding, competition with immobilised ligand; 0.1 µM): 69%
CCCOc1ccc([C@H]2[C@H](C(=O)O)[C@@H](c3ccc4c(c3)OCO4)CN2CC(=O)Nc2c(CC)cccc2CC)cc1  remaining binding (cell-free assay, competition with immobilised ligand; 1 µM): 67%
CN(C)c1nccc(-c2cnn3ncccc23)n1  remaining binding (binding; 1 µM): 71%
O=C(Nc1c[nH]nc1C(=O)NC1CCNCC1)c1cc(F)cc(F)c1  remaining binding (binding, competition with immobilised ligand; 1 µM): 95%
C[C@@H]1CCN(c2nccc(-c3cnn4ncccc34)n2)C1  remaining binding (binding; 1 µM): 98%
O=C(c1ccc(Nc2nccc(-c3cc4ccccc4s3)n2)cc1)N1CCC(N2CCCC2)CC1  remaining binding (binding, competition with immobilised ligand; 1 µM): 3.2%
Nc1ncc2c(n1)-c1c([nH]c3ccc(C#CC4CC4)cc13)CCCC2  remaining binding (binding, competition with immobilised ligand; 1 µM): 96%
CN(C)c1nccc(-c2cnc3ncccn23)n1  remaining binding (binding; 1 µM): 65%
O=C(NCCCN1CCOCC1)c1ccc(Nc2ncc(Cl)c(-c3ccc(Cl)s3)n2)cc1  remaining binding (binding, competition with immobilised ligand; 1 µM): 0.15%
